Test [1] concerns Influenza A virus. Put plainly: Antiviral activity against Influenza A virus H1N1 A/FM-1/1/47 infected in MDCK cells assessed as inhibition of virus-induced cytopathic effect after 48 hrs by MTT assay. It counts as functional, organism-based. In general terms: Cytopathic effects are the visible damage that an infection or toxin causes in cultured cells.
The target in test [2] is T1, Phosphotyrosine protein phosphatase (Mycobacterium tuberculosis) (UniProt A0A045ISB3).
T1 sequence (whole entry): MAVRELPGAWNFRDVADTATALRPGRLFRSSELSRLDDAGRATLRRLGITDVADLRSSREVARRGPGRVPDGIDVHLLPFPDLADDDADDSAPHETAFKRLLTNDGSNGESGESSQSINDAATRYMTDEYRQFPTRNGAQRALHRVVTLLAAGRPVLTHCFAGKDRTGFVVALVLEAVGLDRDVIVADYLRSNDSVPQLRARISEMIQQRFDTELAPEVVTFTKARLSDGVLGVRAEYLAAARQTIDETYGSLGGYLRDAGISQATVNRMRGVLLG
As to the kind of experiment: Inhibition of Mycobacterium PTPB at 50 uM using p-nitrophenyl phosphate as substrate incubated for 10 mins followed by substrate addition and measured for 5 mins by spectrophotometric method.

In test [3] the test system is Staphylococcus aureus. Put plainly: Antimicrobial activity against Staphylococcus aureus by broth microdilution method. It counts as functional, organism-based. (In general: In broth dilution the organism is exposed to a series of concentrations in liquid medium.)
Test [4] deals with Colletotrichum asianum. As to the kind of experiment: Antimicrobial activity against Colletotrichum asianum by broth microdilution method. Format: functional.
Test [5] has as its system Colletotrichum acutatum. Put plainly: Antimicrobial activity against Colletotrichum acutatum by broth microdilution method. It counts as functional.
Test [6] in a line: Antioxidant activity assessed as DPPH radical scavenging activity incubated for 30 mins in dark condition. It counts as functional. A digest of the protocol: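 Test samples in DMSO were mixed 1:9 with freshly made 0.2 mM DPPH in EtOH (DPPH stock level), giving final compound levels of 50, 25, 12.5, 6.25 and 3.125 μg/mL, in triplicate, with ascorbic acid as positive control. After 30 min in the dark, the fall in absorbance at 517 nm was read. Blank: EtOH instead of DPPH. Control: DMSO instead of sample. % scavenging = [1 − (sample − blank)/control] × 100. IC50 is the concentration scavenging 50% of radicals.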
On the technique in general: Loss of DPPH colour is used to gauge radical scavenging.

In brackets after ≈: the same amount, converted by molar mass. Activity calls are given as the source filed them. The calls are words filed in the database; no cut-off is given here.

Regarding `CC[C@H](O)[C@H]1C[C@H]2OC(=O)c3c(cc(OC)c(OC)c3O)[C@H]2O1`, the inhibition result in test [1] and in test [2] was “inactive” each time. The result in test [3] was inactive.
For the compound `COc1cc2c(c(O)c1OC)C(=O)O[C@@H]1C[C@H](CCC(=O)O)O[C@H]21`, the inhibition entry in test [1] and in test [2] was “inactive” in each case. Also, the result in test [3] was inactive.
Take `COC(=O)CCCc1c(OC)cc(=O)oc1C`: the inhibition entry in test [1] and in test [2] was “inactive” each time. For the same compound, the result in test [3] was inactive.
Regarding `COc1cc(=O)oc(C)c1CCC(C)O` (centres undefined), the inhibition entry in test [1] and in test [2] was “inactive” in each case. Also, the result in test [3] was inactive.
What is called MIC is the lowest concentration found to suppress growth. A low value points to inhibition by little substance. In the case of `C[C@@H]1C[C@@H]([C@H](O)CC2CC(=O)NC(=O)C2)C(=O)[C@@H](C)C1` [CYCLOHEXIMIDE], the MIC in test [4] stood at 80 µg/mL (≈ 284 µM); in test [5], 40 µg/mL (≈ 142 µM).
As a reminder, the IC50 is the point on the concentration scale where inhibition reaches its midpoint. Consider `O=C1O[C@H]([C@@H](O)CO)C(O)=C1O` [ASCORBIC ACID], for which, in test [6], the half-inhibitory concentration (IC50) turned out to be 39 µM.
On to `CCCCC1=C(OC)C(=O)OC1(C)O` (racemic), for which the inhibition result in test [1] and in test [2] was “inactive” throughout. Moreover, the outcome in test [3] was inactive.
Turning to `COCc1c(O)cc(C)c2c1Oc1c(C)cc(O)c(C)c1OC2=O`, the inhibition result in test [1] and in test [2] was “inactive” each time. Besides, the MIC in test [4] came to 160 µg/mL (≈ 484 µM); in test [5], 310 µg/mL (≈ 938 µM). For the same compound, in test [3], the outcome was inactive.
Consider `COc1cc2c(c(O)c1OC)C(=O)O[C@@H]1C[C@H](CCCO)O[C@H]21`, for which the inhibition entry in test [1] and in test [2] was “inactive” in each case. Also, the result in test [3] was inactive.
Consider `CC[C@@H](O)[C@H]1C[C@H]2OC(=O)c3c(cc(OC)c(OC)c3O)[C@H]2O1`, for which the inhibition entry in test [1] and in test [2] was “inactive” each time. Besides, the result in test [3] was inactive.
Consider `CCCC(=O)CC[C@@H]1OC(=O)c2c1cc(OC)c(OC)c2O`, for which the inhibition result in test [1] and in test [2] was “inactive” throughout. Moreover, in test [3], the result was inactive.
Take `CCC(O)Cc1c(OC)cc(=O)oc1C` (centres undefined): the inhibition entry in test [1] and in test [2] was “inactive” each time. The result in test [3] was inactive.
For the compound `CCC[C@H]1C[C@H](O)[C@@]2(OC(=O)c3c2cc(OC)c(OC)c3O)O1`, the inhibition entry in test [1] and in test [2] was “inactive” each time. In test [3], the outcome was inactive.
Take `CCC[C@H]1C[C@H](O)[C@]2(OC(=O)c3c2cc(OC)c(OC)c3O)O1`: the inhibition entry in test [1] and in test [2] was “inactive” each time. Moreover, the outcome in test [3] was inactive.
With `CCCCOCc1c(O)cc(C)c2c1Oc1c(C)cc(O)c(C)c1OC2=O`, the inhibition result in test [1] and in test [2] was “inactive” each time. The MIC in test [4] and in test [5] was 630 µg/mL (≈ 1690 µM) each time. For the same compound, the outcome in test [3] was inactive.
As to `CCC[C@@H]1C[C@H]2OC(=O)c3c(cc(OC)c(OC)c3O)[C@@H]2O1`, the inhibition entry in test [1] and in test [2] was “inactive” throughout. Besides, in test [3], the outcome was inactive.
In the case of `CCC[C@H]1C[C@H]2OC(=O)c3c(cc(OC)c(O)c3O)[C@H]2O1`, the IC50 in test [6] was found to be 38 µM. Further, the inhibition entry in test [1] and in test [2] was “inactive” throughout. Besides, the result in test [3] was inactive.
For `COc1cc(=O)oc(C)c1CCCC(=O)O`, the inhibition result in test [1] and in test [2] was “inactive” each time. Moreover, in test [3], the result was inactive.
On to `CCC[C@H]1C[C@H]2OC(=O)c3c(cc(OC)c(OC)c3O)[C@@H]2O1`, for which the inhibition result in test [1] and in test [2] was “inactive” each time. Further, the result in test [3] was inactive.
As for `COc1cc2c(c(O)c1OC)C(=O)O[C@@H]1C[C@H](C[C@@H](C)O)O[C@H]21`, the inhibition entry in test [1] and in test [2] was “inactive” each time. The result in test [3] was inactive.
Consider `CCC[C@@H]1C[C@H]2OC(=O)c3c(cc(O)c(OC)c3O)[C@@H]2O1`, for which the inhibition entry in test [1] and in test [2] was “inactive” each time. The result in test [3] was inactive.
As for `CCCC(=O)CC[C@H]1OC(=O)c2c1cc(O)c(OC)c2O`, the inhibition result in test [1] and in test [2] was “inactive” each time. The result in test [3] was inactive.
For the compound `CCCCc1c(OC)cc(=O)oc1C`, the inhibition result in test [1] and in test [2] was “inactive” throughout. Besides, in test [3], the result was inactive.
As to `CCCCc1c(OC)cc(=O)oc1CO`, the inhibition entry in test [1] and in test [2] was “inactive” throughout. The result in test [3] was inactive.

For the origin of these results see ChEMBL document CHEMBL4196140, “Spiro-Phthalides and Isocoumarins Isolated from the Marine-Sponge-Derived Fungus Setosphaeria sp. SCSIO41009” (J Nat Prod, 2018).
